Measurements from PubChem BioAssay AID624402 (The Scripps Research Institute Molecular Screening Center, 2012).
The source made the active and inactive calls.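 Rule for the calls: active = binding altered by at least 10% in every panel; inactive = the rest.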

Test system: aryl hydrocarbon receptor (Cavia porcellus)
Test: AhR activators driving DRE binding, late-stage follow-up, counter-screen for AhR activator project, biochemical, radiometric EMSA, guinea pig liver cytosol (AID 624402)
Conditions: stronger effect = higher value
Method in brief: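 System: guinea pig hepatic cytosol, AhR. Probe or stimulus: Poly dIdC and [32P]-DRE probe. Repeats: triplicates. Doses: 10 µM test compound. Medium: HEDG, pH 7.5. Schedule: 2.5 h compound exposure at room temperature, 15 min per later addition. Control set: 20 nM TCDD reference. Technique: radiometric EMSA, phosphorimaging.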

SMILES | inhibition (run 1, at 10 µM) | inhibition (run 2, at 10 µM)
Cc1ccc(-c2cc(-c3ccc(F)cc3)n[nH]2)c(O)c1 | 50.8% | 47.5%
CN(Cc1cc(-c2cccs2)n[nH]1)Cc1coc2ccccc2c1=O | 22.1% | 19%
Nc1nc(Cl)cc(Nc2ccc(Oc3ccccc3)cc2)n1 | 10.9% (inactive) | 8.5% (inactive)
Cc1ccc(-c2cc(-c3cccc(F)c3)n[nH]2)c(O)c1 | 42.7% | 39.8%
Cc1ccnc(NC(=O)CSc2nc3ccccc3s2)c1 | 19.7% | 17.3%
Nc1nc(Cl)cc(Nc2ccccc2F)n1 | 15.4% | 12.5%
Cc1csc(SCC(=O)Nc2ccccn2)n1 | 6.2% (inactive) | 6.7% (inactive)
CCOC(=O)c1c(C)nn(-c2cc(Cl)ccc2Cl)c1C | 8.4% (inactive) | 5.4% (inactive)
Cc1ccc(O)c(-c2cc(-c3ccccc3Cl)[nH]n2)c1 | 58.4% | 51.9%
COc1ccc(Nc2cc(Cl)nc(N)n2)cc1 | 10% (inactive) | 7.1% (inactive)
O=C(CSc1nc2ccccc2s1)Nc1ccc(Cl)cn1 | 16.3% | 19.4%
COc1ccc(O)c(-c2cc(-c3cccs3)[nH]n2)c1 | 6.4% (inactive) | 5.5% (inactive)
Cc1cc(Nc2ccc(F)cc2)nc(N)n1 | 9.6% (inactive) | 5.6% (inactive)
O=C(CSc1nc(-c2ccc(F)cc2)cs1)Nc1ccccn1 | 9.5% (inactive) | 7.1% (inactive)
O=C(CSc1nc2ccccc2s1)Nc1ccccn1 | 41.3% | 38.5%

Continued, values first:

inhibition (run 1, at 10 µM) | inhibition (run 2, at 10 µM) | SMILES
4.8% (inactive) | 3.2% (inactive) | COc1ccc(-c2cc(-c3ccc(C)cc3O)[nH]n2)cc1
9.7% (inactive) | 8.4% (inactive) | COc1ccc(Cl)cc1NC(=O)c1ccc(C(=O)Nc2cc(Cl)ccc2OC)nc1
8.2% (inactive) | 4.3% (inactive) | Cc1cccc(NC(=O)c2cc(-c3ccc(C)cc3O)n[nH]2)c1
8.6% (inactive) | 9% (inactive) | Cc1cccc(C)c1NC(=O)c1ccc(C(=O)Nc2c(C)cccc2C)nc1
7.5% (inactive) | 5.6% (inactive) | COc1ccc(Nc2cc(Cl)nc(N)n2)cc1OC
5.8% (inactive) | 5.3% (inactive) | Cc1cc(Br)cc(C)c1Nc1ccnc(Nc2ccc(C#N)cc2)n1
6.9% (inactive) | 11.8% (inactive) | COc1ccc(NC(=O)c2ccc(C(=O)Nc3ccc(OC)cc3OC)nc2)c(OC)c1
32.8% | 28.8% | Cc1ccc(-c2cc(-c3ccc(Cl)cc3)n[nH]2)c(O)c1
13.3% | 9.3% (inactive) | Cc1ccc(NC(=O)c2ccc(C(=O)Nc3ccc(C)cc3C)nc2)c(C)c1
6.4% (inactive) | 4.4% (inactive) | CCOc1ccccc1NC(=O)c1ccc(C(=O)Nc2ccccc2OCC)nc1
